# ChEMBL document CHEMBL3751702, “Comprehensive Analysis of Structure-Activity Relationships of α-Ketoheterocycles as sn-1-Diacylglycerol Lipase α Inhibitors” (J Med Chem, 2015)
# Biological target: T1, Diacylglycerol lipase-alpha (Homo sapiens, UniProt Q9Y4D2)
# T1 sequence (Q9Y4D2 whole entry): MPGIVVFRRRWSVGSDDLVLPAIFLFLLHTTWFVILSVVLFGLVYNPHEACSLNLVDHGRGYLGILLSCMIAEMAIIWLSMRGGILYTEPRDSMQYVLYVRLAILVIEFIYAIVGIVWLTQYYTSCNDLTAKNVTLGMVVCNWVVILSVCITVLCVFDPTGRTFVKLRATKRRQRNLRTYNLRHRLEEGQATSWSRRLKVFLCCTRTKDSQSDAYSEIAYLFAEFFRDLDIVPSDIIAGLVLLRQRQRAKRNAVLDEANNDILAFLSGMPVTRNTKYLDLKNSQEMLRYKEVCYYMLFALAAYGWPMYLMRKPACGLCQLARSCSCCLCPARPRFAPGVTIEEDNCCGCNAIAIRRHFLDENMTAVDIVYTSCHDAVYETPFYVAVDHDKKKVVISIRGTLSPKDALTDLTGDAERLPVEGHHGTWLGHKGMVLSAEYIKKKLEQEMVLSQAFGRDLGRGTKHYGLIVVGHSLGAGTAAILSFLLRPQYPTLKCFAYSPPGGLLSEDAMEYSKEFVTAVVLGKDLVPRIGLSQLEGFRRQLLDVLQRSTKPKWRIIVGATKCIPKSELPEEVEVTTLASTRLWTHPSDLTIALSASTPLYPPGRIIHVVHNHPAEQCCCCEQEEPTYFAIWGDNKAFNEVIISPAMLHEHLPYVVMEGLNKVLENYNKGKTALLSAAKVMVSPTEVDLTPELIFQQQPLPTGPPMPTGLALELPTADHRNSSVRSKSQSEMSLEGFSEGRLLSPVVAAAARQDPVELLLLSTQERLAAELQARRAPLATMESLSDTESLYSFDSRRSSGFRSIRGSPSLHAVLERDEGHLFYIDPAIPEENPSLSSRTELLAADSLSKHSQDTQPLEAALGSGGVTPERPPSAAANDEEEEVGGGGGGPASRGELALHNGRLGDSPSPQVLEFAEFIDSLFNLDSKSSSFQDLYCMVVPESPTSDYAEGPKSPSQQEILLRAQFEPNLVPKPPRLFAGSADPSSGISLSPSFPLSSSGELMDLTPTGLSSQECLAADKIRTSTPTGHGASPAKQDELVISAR
# Experiment: Inhibition of full-length human DAGLalpha expressed in HEK293T cell membranes using para-nitrophenylbutyrate by colorimetric assay
# Format: cell-based, HEK-293T
# Procedure, shortened: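 Membranes from HEK293T cells transiently transfected with full-length human DAGL-α (pcDNA3.1; PEI transfection, harvested at 72 h), diluted to 0.05 μg/μL final protein in 50 mM HEPES pH 7.2. Screen at 10 μM in duplicate; dose response by 10-fold serial dilution.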
IC50 [µM],pIC50 (hek-293t),SMILES
> 10,–,O=C(CCCCCCc1ccccc1)c1ncc(-c2ccccc2)o1
> 10,–,O=C(CCCCCCc1ccccc1)c1nnc(-c2ccccc2)o1
> 10,–,O=C(CCCCCCc1ccccc1)c1nnc(-c2ccccn2)o1
0.0468,–,O=C(CCCCCCCc1ccccc1)c1nc2ncccc2o1
> 10,–,O=C(CCCCCCc1ccccc1)c1nnc(-c2ccncc2)o1
0.0646,–,CCCCCCCCCCCCCCCC(=O)c1nc2ncccc2o1
0.0741,–,CCCCCCCCCCCCCC(=O)c1nc2ncccc2o1
0.0741,–,CCCCCCCCCC(=O)c1nc2ncccc2o1
> 10,–,CCCCCC(=O)c1nc2ncccc2o1
> 10,–,CC(=O)c1nc2ncccc2o1
0.00363,–,O=C(CCCCCCCCc1ccccc1)c1nc2ncccc2o1
> 10,–,CN(C)C(=O)c1cnc(C(=O)CCCCCCc2ccccc2)o1
> 10,–,CC(=O)c1cnc(C(=O)CCCCCCc2ccccc2)o1
> 10,–,CNC(=O)c1cnc(C(=O)CCCCCCc2ccccc2)o1
> 10,–,CSc1cnc(C(=O)CCCCCCc2ccccc2)o1
> 10,–,O=C(CCCCCCc1ccccc1)c1ncco1
> 10,–,COc1ccc(-c2cnc(C(=O)CCCCCCc3ccccc3)o2)cc1
> 10,–,O=C(CCCCCCc1ccccc1)c1ncc(-c2ccc(C(=O)C(F)(F)F)cc2)o1
> 10,–,Cc1ccc(-c2cnc(C(=O)CCCCCCc3ccccc3)o2)nc1
1.82,–,O=C(CCCCCCc1ccccc1)c1ncc(C(=O)C(F)(F)F)o1
> 10,–,O=C(CCCCCCc1ccccc1)c1ncc(Cl)o1
> 10,–,O=Cc1cnc(C(=O)CCCCCCc2ccccc2)o1

IC50 [µM],pIC50 (hek-293t),SMILES
> 10,–,N#Cc1cnc(C(=O)CCCCCCc2ccccc2)o1
> 10,–,COC(=O)c1cnc(C(=O)CCCCCCc2ccccc2)o1
> 10,–,Cc1cnc(C(=O)CCCCCCc2ccccc2)o1
> 10,–,O=C(CCCCCCc1ccccc1)c1ncc(-c2ccc(F)cc2)o1
> 10,–,O=C(CCCCCCc1ccccc1)c1ncc(-c2ccccc2F)o1
0.631,–,CCCCCCCC(=O)c1nc2ncccc2o1
0.0309,–,CCCCCCCCCCCC(=O)c1nc2ncccc2o1
2.24,–,O=C(CCCc1ccccc1)c1nc2ncccc2o1
0.0263,–,CCCCCCCC/C=C\CCCCCCCC(=O)c1nc2ncccc2o1
> 10,–,O=C(CCCCCCc1ccccc1)c1nnc(-c2cccnc2)o1
0.525,–,O=C(CCCCCCc1ccccc1)c1nc2ncccc2o1
> 10,–,O=C(CCCCCCc1ccccc1)c1ncc(Br)o1
> 10,–,O=C(CCCCCCc1ccccc1)c1ncc(C(F)(F)F)o1
> 10,–,CS(=O)(=O)c1cnc(C(=O)CCCCCCc2ccccc2)o1
> 10,–,O=C(CCCCCc1ccccc1)c1nc2cccc(F)c2o1
0.479,–,CC(C)(C)C(=O)c1coc(C(=O)CCCCCCc2ccccc2)n1
> 10,–,O=C(CCCCCCc1ccccc1)c1nnc(-c2ccccc2)s1
> 10,–,O=C(CCCCCCc1ccccc1)c1ncc(-c2ccc(C(F)(F)F)cn2)o1
0.389,–,CS(=O)(=O)c1coc(C(=O)CCCCCCc2ccccc2)n1
0.708,–,O=C(CCCCCc1ccccc1)c1nc2ccc(F)cc2o1
0.891,–,O=C(CCCCCc1ccccc1)c1nc2cc([N+](=O)[O-])ccc2o1
0.0871,–,O=C(CCCCCc1ccccc1)c1nc2ccc([N+](=O)[O-])cc2o1

IC50 [µM],pIC50 (hek-293t),SMILES
5.89,–,O=C(CCCCCc1ccccc1)c1nc2ccc(Br)cc2o1
> 10,–,O=C(CCCCCCc1ccccc1)c1nnc(-c2ccccc2)[nH]1
0.55,–,C=CCCCCCCCC(=O)c1nc2ncccc2o1
> 10,–,COc1cnc(C(=O)CCCCCCc2ccccc2)o1
18.2,–,O=C(CCc1ccccc1)c1nc2ncccc2o1
> 10,–,COc1ccc(-c2cnc(C(=O)CCCCCCc3ccccc3)o2)nc1
> 10,–,O=C(CCCCCc1ccccc1)c1nc2cccc(Br)c2o1
> 10,–,O=C(CCCCCCc1ccccc1)c1ncc(-c2cccc(F)c2)o1
> 10,–,CCCCC(=O)c1nc2ncccc2o1
> 10,–,O=C(CCCCCCc1ccccc1)c1nnc(-c2ccco2)o1
> 10,–,O=C(CCCCCCc1ccccc1)c1nnc(-c2cccs2)s1
> 10,–,O=C(CCCCCCc1ccccc1)c1nc(Br)co1
> 10,–,O=C(CCCCCCc1ccccc1)c1ncno1
> 10,–,COC(=O)c1nnc(C(=O)CCCCCCc2ccccc2)s1
> 10,–,Cn1nnnc1C(=O)CCCCCCc1ccccc1
> 10,–,O=C(CCCCCCc1ccccc1)c1cccnn1
> 10,< 5,O=C(CCCCCCc1ccccc1)c1nnn[nH]1
8.71,–,O=C(CCCCCCc1ccccc1)c1nc(-c2ccccc2)co1
> 10,–,CNC(=O)c1coc(C(=O)CCCCCCc2ccccc2)n1
1.51,–,O=Cc1coc(C(=O)CCCCCCc2ccccc2)n1
> 10,–,CSc1coc(C(=O)CCCCCCc2ccccc2)n1
0.123,–,O=C(CCCCCCc1ccccc1)c1nc(C(=O)C(F)(F)F)co1

IC50 [µM],pIC50 (hek-293t),SMILES
0.631,–,COC(=O)c1coc(C(=O)CCCCCCc2ccccc2)n1
> 10,–,O=C(CCCCCCc1ccccc1)c1nc(-c2ccccn2)co1
0.123,–,CC(=O)c1coc(C(=O)CCCCCCc2ccccc2)n1
0.214,–,O=C(CCCCCCc1ccccc1)c1nc(C(F)(F)F)co1
2.34,–,O=C(CCCCCCc1ccccc1)c1nc(I)co1
> 10,–,Cc1coc(C(=O)CCCCCCc2ccccc2)n1
0.575,–,N#Cc1coc(C(=O)CCCCCCc2ccccc2)n1
2.4,–,O=C(CCCCCCc1ccccc1)c1nc(Cl)co1
3.39,–,CN(C)C(=O)c1coc(C(=O)CCCCCCc2ccccc2)n1
0.204,–,O=C(CCCCc1ccccc1)c1nc2ncccc2o1
1.95,–,O=C(CCCCCCc1ccccc1)c1nc(-c2cccs2)no1
> 10,–,O=C(O)c1cccc(-c2noc(C(=O)CCCCCCc3ccccc3)n2)n1
> 10,–,Cn1nnc(C(=O)CCCCCCc2ccccc2)n1
> 10,–,O=C(CCCCCCc1ccccc1)c1nnn(-c2ccccn2)n1
2.69,–,O=C(CCCCCCc1ccccc1)c1nnco1
> 10,–,COC(=O)c1nc(C(=O)CCCCCCc2ccccc2)no1
> 10,–,O=C(CCCCCCc1ccccc1)c1ncc(-c2ccccn2)s1
> 10,–,COC(=O)c1nnc(C(=O)CCCCCCc2ccccc2)[nH]1
> 10,–,O=C(CCCCCCc1ccccc1)c1nnn(-c2ccco2)n1
> 10,–,O=C(CCCCCCc1ccccc1)c1noc(-c2ccccn2)n1
> 10,–,O=C(CCCCCCc1ccccc1)c1noc(-c2cccs2)n1
2.75,–,O=C(CCCCCCc1ccccc1)c1nc(-c2ccccn2)no1

IC50 [µM],pIC50 (hek-293t),SMILES
0.933,–,O=C(CCCCCCc1ccccc1)c1nc(-c2ccco2)no1
1.05,–,N#Cc1cccc(-c2noc(C(=O)CCCCCCc3ccccc3)n2)n1
> 10,–,O=C(CCCCCCc1ccccc1)c1ncc(-c2ccco2)s1
> 10,–,O=C(CCCCCCc1ccccc1)c1nnc(-c2ccco2)[nH]1
> 10,–,O=C(CCCCCCc1ccccc1)c1nnc(-c2cccs2)[nH]1
> 10,–,O=C(CCCCCCc1ccccc1)c1ccc(-c2ccccn2)nn1
> 10,–,O=C(CCCCCCc1ccccc1)c1nncs1
> 10,–,O=C(CCCCCCc1ccccc1)c1nnc(-c2ccccn2)s1
> 10,–,O=C(CCCCCCc1ccccc1)c1ccc(-c2cccs2)nn1
> 10,–,O=C(CCCCCCc1ccccc1)c1nnc[nH]1
> 10,–,O=C(CCCCCCc1ccccc1)c1nc(-c2cccc(I)n2)no1
> 10,–,O=C(CCCCCCc1ccccc1)c1ccc(-c2ccco2)nn1
> 10,–,O=C(CCCCCCc1ccccc1)c1noc(-c2ccco2)n1
> 10,–,O=C(CCCCCCc1ccccc1)c1nnn(-c2cccs2)n1
> 10,–,O=C(CCCCCCc1ccccc1)c1nnc(-c2ccccn2)[nH]1
> 10,–,O=C(CCCCCCc1ccccc1)c1ncc(-c2cccs2)s1
> 10,–,COC(=O)c1cccc(-c2noc(C(=O)CCCCCCc3ccccc3)n2)n1
> 10,–,O=C(CCCCCCc1ccccc1)c1nc(-c2cccc(Cl)n2)no1
2.04,–,O=C(CCCCCCc1ccccc1)c1nc(-c2cccc(Br)n2)no1
> 10,–,O=C(CCCCCCc1ccccc1)c1nc(-c2ccncc2)co1
> 10,–,O=C(CCCCCCc1ccccc1)c1nnc(-c2ccco2)s1
> 10,–,COc1coc(C(=O)CCCCCCc2ccccc2)n1
